Measurements as given in ChEMBL document CHEMBL4513216, “Probing the Open Global Health Chemical Diversity Library for Multistage-Active Starting Points for Next-Generation Antimalarials” (ACS Infect Dis, 2020).

Experiment: Toxicity liver stage against HepG2, at 10uM
Assay type: cell-based
Design: test concentration 10 uM, cell line HepG2-A16-CD81EGFP
Conditions: human, HepG2-A16-CD81EGFP cells; read-out: INHIBITION
Summary of the method: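 Uninfected HepG2-A16-CD81EGFP cells, 3 × 10^3 per well, 1536-well, plated on prespotted compound at 10 μM final, parasite-free screening media added to match infected plates; puromycin 10 μM positive, DMSO 0.5% negative; run in parallel with 48 h PbLuc assay at 37 °C, 5% CO2; viability by CellTiter-Glo luminescence, normalized to controls.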

| SMILES | cytotoxicity at 10 µM [%] |
| --- | --- |
| CC(O)CNC(=O)CCc1nc2ncccc2[nH]1 (centres undefined) | -3.5 |
| COc1ccc(C(=O)NCCCn2ccnc2)c(OC)n1 | 4.99 |
| CCC(=O)Nc1c(C)nn(COc2cccc(F)c2)c1C | 7.77 |
| CCn1cc(CN(C)S(=O)(=O)c2ccc(C(C)C)cc2)cn1 | 20.1 |
| CSc1nc2ccsc2c(=O)n1CC(=O)N(C)C1CCCCC1 | 0.773 |
| c1cc(-c2nn3c(CN4CCOCC4)nnc3s2)ccn1 | 11 |
| COc1c(CC2CC(CO)=NO2)c(Br)c2c(c1OC)OCO2 (centres undefined) | -1.43 |
| CN1CCC(Cc2cnc(CNC(=O)Cc3cccc(F)c3)cn2)CC1 | -2.67 |
| CS(=O)(=O)N1CCCC(Cc2cnc(Br)cn2)C1 (centres undefined) | 17.3 |
| O=C1Nc2ccccc2CC12CCCN2Cc1ccc(C(F)(F)F)cc1 (centres undefined) | 30.2 |
| CC(C)c1cc(Br)ccc1NC(=O)NC(C)(CO)CO | 9.83 |
| CC(CO)NS(=O)(=O)c1cccc(C(C)C)c1 (centres undefined) | -20 |
| CC(C)(CNC(=O)C1(c2cccc(Br)c2)CCOCC1)C(=O)O | 2.9 |
| Cc1noc(C)c1CN(C)C(=O)C1CCCc2ccccc21 (centres undefined) | 2.45 |
| COc1cc(NCCNC(=O)c2cscc2C)cc(OC)c1 | 1.6 |
| Cc1occc1C(=O)NCC(=O)N(C)CCCOc1ccc(F)cc1 | -41.9 |
| O=C(Cc1ccccc1F)NCC1CCN(CCc2ccccc2)C1 (centres undefined) | -43.5 |
| Cc1csc([C@@H]2C[C@@H]3CCN(Cc4cc(C)on4)C[C@H]3O2)n1 | -106 |
| Cc1ccc(OC2(C(=O)NC(C)Cc3ccncc3)CCNCC2)cc1 (centres undefined) | -9.89 |
| COCc1cn(CC2CCN(Cc3cc(C)[nH]n3)CC2)nn1 | -2.44 |
| CN(C)CCN1CC(C(=O)NCc2cccc(-n3cccn3)c2)CC1=O (centres undefined) | -0.0342 |
| CC(C)SCC(=O)N1Cc2cnc(-c3ccccc3)nc2C1 | 1.2 |

| SMILES | cytotoxicity at 10 µM [%] |
| --- | --- |
| CN(CCc1ccccn1)C(=O)CCC1CCCN(c2ccncc2)C1 (centres undefined) | -3.48 |
| Cc1ccc(OC2(C(=O)O)CCN(C(=O)c3cc(C)oc3C)CC2)cn1 | 0.0255 |
| CO[C@H]1CN(C(C)C)C[C@@H]1NC(=O)c1cc(-c2ccccc2F)n[nH]1 | -6.01 |
| Cc1nc(C(C)C)ncc1C(=O)N1CCCC(N2CCCC2)C1 (centres undefined) | -20.1 |
| CN(C)C(=O)N1CCN(C(=O)CCc2ccccc2)[C@H]2CS(=O)(=O)C[C@H]21 | -17.1 |
| CC(C)c1cc(N2CCN(c3ccc(O)cc3)CC2)n2nccc2n1 | -5.76 |
| CCn1nc(CC(C)C)cc1C(=O)N1CC[C@@H](O)C1 | 16.5 |
| CC(C)C(=O)N1CCN(C(=O)c2cscn2)[C@H]2CS(=O)(=O)C[C@H]21 | -7.15 |
| Cc1c[nH]c(CN(C)C(=O)c2cccc(CCC(C)(C)O)c2)n1 | -6.85 |
| CNC(=O)c1cccc(C2CNCCN2C)c1 (centres undefined) | 2.91 |
| CCN(CC1CCOC1)C(=O)c1ccccc1N1CCOCC1 (centres undefined) | -13.6 |
| CN(CCn1cccn1)S(=O)(=O)N1CCCC1c1ccco1 (centres undefined) | -9.56 |
| Cc1cc(CC(=O)N(CC2CN(C)CCO2)c2nccs2)no1 (centres undefined) | -7.49 |
| Cc1ccc(N2CCCC(NCc3cscn3)C2)nn1 (centres undefined) | -7.2 |
| Cc1cc(C[C@@H]2CCC[C@H]2NCc2cc(C)c(O)c(C)c2)on1 | 3.37 |
| CN(Cc1cncnc1)[C@@H]1CN(C(=O)c2ccco2)[C@@H]2CCCO[C@H]12 | -113 |
| COCC(=O)N1CCC2(CC1)CC(COC)N(Cc1ccccn1)C2 (centres undefined) | -101 |
| CN1CCO[C@@H]2CN(C(=O)Cc3cccs3)CC[C@@H]2C1 | -103 |
| CCc1ncnc2c1CCN(Cc1ccc(OC)cc1)CC2 | -0.00161 |
| c1ccc2c(c1)SCCC2NCc1ccc(N2CCOCC2)cc1 (centres undefined) | -4.86 |
| Cc1nc[nH]c1CN1C[C@H]2CC[C@@H](C1)N(C(=O)CCNS(C)(=O)=O)C2 | -10.4 |
| CCc1nnc(SCC(=O)N2C[C@H]3CC[C@@H](C2)N(CC=C(C)C)C3)[nH]1 | -6.18 |
